Laboratory results published in ChEMBL document CHEMBL3425449, “Identification of MK-8133: An orexin-2 selective receptor antagonist with favorable development properties” (Bioorg Med Chem Lett, 2015).
Converted amounts (≈) assume the structure as drawn. The source made the active and inactive calls. The rule behind the calls is not given here.

Tests used:
Homo sapiens = organism: Homo sapiens; test: Inhibition of CYP450 (unknown origin)
[1] = Half life in Wistar Han rat at 10 mg/kg, po or 2 mg/kg, iv; format: ADME, organism-based; details: in vivo
Summary of the method: (§1)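 Pharmacokinetics in Wistar Han rats (n = 2) after intravenous and oral dosing. Oral dose was 10 mg/kg in PEG400:Tween80/water 40:10:50. IV dose was 2 mg/kg in DMSO/PEG400/water 20:60:20.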

Canis familiaris [2] = test: Sleep promoting activity in beagle dog assessed as increase in REM2 sleep at 0.01 and 0.05 mg/kg, po dosed for 5 consecutive days; format: functional, organism-based; set-up: dose 0.05 mg/kg; details: Canis lupus familiaris, in the assay text read “NREM2 sleep” for “REM2 sleep”
Summary of the method: (§2)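 Beagles implanted with radio-telemetry ECoG/EMG transmitters received 0.01 and 0.05 mg/kg po or vehicle (20% Vitamin E TPGS). Balanced cross-over design over 5 consecutive days. Active wake, NREM I, NREM II (including delta sleep) and REM were scored as mean within-subject change versus vehicle.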

P-gp [3] = test: Substrate activity at rat P-gp assessed as efflux ratio in cell based assay; format: ADME; details: not told
Mus musculus [4] = test: Sleep promoting activity in mouse assessed as increase in slow wave sleep at 30 mg/kg, po dosed for 5 consecutive days measured after 1 hr; format: functional, organism-based; set-up: dose 30 mg/kg
Summary of the method: (§3)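 Sleep architecture recorded in ambulatory mice (wild-type N = 7; OX2R KO N = 6) implanted with radio-telemetry transmitters for ECoG and EMG. Compound given at 30 mg/kg po; vehicle was 20% Vitamin E TPGS po. Balanced cross-over design over 5 consecutive treatment days. Read-out is mean within-subject change versus vehicle in active wake, SWS and REM.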

Canis familiaris [5] = test: Sleep promoting activity in beagle dog assessed as reduction of active wake at 0.01 and 0.05 mg/kg, po dosed for 5 consecutive days; format: functional, organism-based; set-up: dose 0.05 mg/kg; details: Canis lupus familiaris; summary of the method: as §2
[6] = Unbound fraction in dog plasma at 1 uM; format: ADME, cell-free, Canis lupus familiaris
Summary of the method: (§4)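 Plasma protein binding measured at a compound concentration of 1 µM. Reported as percent unbound fraction in human, rat, dog and monkey plasma.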

[7] = Intrinsic clearance in human microsomes; format: ADME, Microsome
Rattus norvegicus [8] = test: Sleep promoting activity in rat assessed as increase in slow wave sleep at 1 and 3 mg/kg, po dosed for 3 consecutive days measured after 2 hrs; format: functional, organism-based; set-up: dose 3 mg/kg
Summary of the method: (§5)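 Rats implanted with radio-telemetry ECoG/EMG transmitters and recorded while ambulatory. Dosed at 1 and 3 mg/kg po or with vehicle (20% Vitamin E TPGS) in a balanced cross-over over 3 consecutive days. Active wake, SWS and REM were scored in the 2 h after dosing as within-subject change versus vehicle.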

Canis familiaris [9] = test: Sleep promoting activity in beagle dog assessed as increase in delta sleep at 0.01 and 0.05 mg/kg, po dosed for 5 consecutive days; format: functional, organism-based; set-up: dose 0.05 mg/kg; details: Canis lupus familiaris; summary of the method: as §2
Rattus norvegicus [10] = test: Sleep promoting activity in rat assessed as reduction of active wake at 1 and 3 mg/kg, po dosed for 3 consecutive days measured after 2 hrs; format: functional, organism-based; set-up: dose 3 mg/kg; summary of the method: as §5
[11] = Clearance in dog at 10 mg/kg, po or 2 mg/kg, iv; format: ADME, organism-based, Canis lupus familiaris; details: in vivo
Summary of the method: (§6)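 Dog pharmacokinetics determined after intravenous and oral administration.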

[12] = Unbound fraction in human plasma at 1 uM; format: ADME, cell-free; summary of the method: as §4
[13] = Unbound fraction in monkey plasma at 1 uM; format: ADME, cell-free, Macaca mulatta; details: rhesus monkey; summary of the method: as §4
[14] = Solubility of the compound at pH 7; format: physicochemical; details: buffer, read-out: solubility
[15] = Clearance in Wistar Han rat at 10 mg/kg, po or 2 mg/kg, iv; format: ADME, organism-based; details: in vivo; summary of the method: as §1
P-gp [16] = test: Substrate activity at human P-gp assessed as efflux ratio in cell based assay; format: ADME; details: not told
Rattus norvegicus [17] = test: Sleep promoting activity in rat assessed as increase in REM sleep at 1 and 3 mg/kg, po dosed for 3 consecutive days measured after 2 hrs; format: functional, organism-based; set-up: dose 3 mg/kg; summary of the method: as §5
[18] = Volume of distribution at steady state in Wistar Han rat at 10 mg/kg, po or 2 mg/kg, iv; format: ADME, organism-based; details: in vivo, read-out: Vdss; summary of the method: as §1
[19] = biological target: T1, Orexin/Hypocretin receptor type 1 (Homo sapiens, UniProt O43613); test: Antagonist activity against human OX1R expressed in CHOK1 cells assessed as inhibition of orexin A-induced […] Ca2+ mobilization by FLIPR assay; format: functional, cell-based, CHO-K1
T1 sequence (O43613 whole entry): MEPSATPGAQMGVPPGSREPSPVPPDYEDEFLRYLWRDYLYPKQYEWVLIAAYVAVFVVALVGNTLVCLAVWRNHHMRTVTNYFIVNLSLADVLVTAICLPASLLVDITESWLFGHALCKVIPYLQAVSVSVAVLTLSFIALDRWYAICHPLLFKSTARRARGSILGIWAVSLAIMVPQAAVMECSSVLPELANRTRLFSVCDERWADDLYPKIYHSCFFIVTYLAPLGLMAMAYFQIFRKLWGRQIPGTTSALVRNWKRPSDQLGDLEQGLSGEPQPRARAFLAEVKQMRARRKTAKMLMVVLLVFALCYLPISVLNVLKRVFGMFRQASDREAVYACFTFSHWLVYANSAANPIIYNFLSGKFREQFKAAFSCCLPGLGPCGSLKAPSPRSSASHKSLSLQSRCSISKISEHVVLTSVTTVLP
Summary of the method: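 Cell-based FLIPR assay measuring Ca2+ flux as the functional read-out of orexin receptor antagonism. Target is the human orexin receptor expressed in CHO-K1 cells.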

[20] = Oral bioavailability in Wistar Han rat at 10 mg/kg; format: ADME, organism-based; details: in vivo; summary of the method: as §1
Canis familiaris [21] = test: Sleep promoting activity in beagle dog assessed as increase in non-REM NREM1 sleep at 0.01 and 0.05 mg/kg, po dosed for 5 consecutive days; format: functional, organism-based; set-up: dose 0.05 mg/kg; details: Canis lupus familiaris; summary of the method: as §2
[22] = Solubility of the compound at pH 7.4; format: physicochemical; details: buffer
[23] = Unbound fraction in rat plasma at 1 uM; format: ADME, cell-free; summary of the method: as §4
[24] = Ratio of drug level in CSF to plasma in rat; format: ADME; details: CSF and plasma
[25] = Induction of CYP450 (unknown origin); format: ADME; details: human
Mus musculus [26] = test: Sleep promoting activity in mouse assessed as effect on REM sleep at 30 mg/kg, po dosed for 5 consecutive days measured after 1 hr; format: functional, organism-based; set-up: dose 30 mg/kg; summary of the method: as §3
[27] = Oral bioavailability in dog at 10 mg/kg; format: ADME, organism-based, Canis lupus familiaris; details: in vivo; summary of the method: as §6
CHO-K1 = test: Selectivity index, ratio of IC50 for human OX1R expressed in CHOK1 cells to IC50 for human OX2R expressed in CHOK1 cells by FLIPR assay; format: cell-based
Summary of the method: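 Ratio of OX1R FLIPR IC50 to OX2R FLIPR IC50. Both come from Ca2+-flux assays on human orexin receptors expressed in CHO-K1 cells, each averaged over n ≥ 2 experiments.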

Mus musculus [28] = test: Sleep promoting activity in OX2R knock out mouse with targeted disruption of the Hcrtr2 gene assessed as effect on active wake at 30 mg/kg, po dosed for 5 consecutive days measured after 1 hr; format: functional, organism-based; set-up: dose 30 mg/kg; summary of the method: as §3
[29] = Lipophilicity, log D of the compound by HPLC method; format: physicochemical; details: read-out: logD
Canis familiaris [30] = test: Sleep promoting activity in beagle dog assessed as increase in REM sleep at 0.01 and 0.05 mg/kg, po dosed for 5 consecutive days; format: functional, organism-based; set-up: dose 0.05 mg/kg; details: Canis lupus familiaris; summary of the method: as §2
[31] = Permeability in pig LLC-PK1 cells; format: ADME, cell-based, Sus scrofa; details: read-out: permeability
Summary of the method: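 Passive permeability measured in LLC-PK1 cells and expressed in cm/s.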

[32] = Volume of distribution at steady state in dog at 10 mg/kg, po or 2 mg/kg, iv; format: ADME, organism-based, Canis lupus familiaris; details: in vivo, read-out: Vdss; summary of the method: as §6
Mus musculus [33] = test: Sleep promoting activity in OX2R knock out mouse with targeted disruption of the Hcrtr2 gene assessed as effect on slow wave sleep at 30 mg/kg, po dosed for 5 consecutive days measured after 1 hr; format: functional, organism-based; set-up: dose 30 mg/kg; summary of the method: as §3
Mus musculus [34] = test: Sleep promoting activity in mouse assessed as reduction of active wake at 30 mg/kg, po dosed for 5 consecutive days measured after 1 hr; format: functional, organism-based; set-up: dose 30 mg/kg; summary of the method: as §3
[35] = Half life in dog at 10 mg/kg, po or 2 mg/kg, iv; format: ADME, organism-based, Canis lupus familiaris; details: in vivo; summary of the method: as §6
Mus musculus [36] = test: Sleep promoting activity in OX2R knock out mouse with targeted disruption of the Hcrtr2 gene assessed as effect on REM sleep at 30 mg/kg, po dosed for 5 consecutive days measured after 1 hr; format: functional, organism-based; set-up: dose 30 mg/kg; summary of the method: as §3

For C[C@@H]1CC[C@@H](Oc2cc(C#N)ccn2)CN1C(=O)c1ccccc1-c1ncccn1, which inhibition (Homo sapiens) is on record?
The inhibition was “inactive”.

What about the half-life [1] of the same molecule?
Its half-life is 4.3 h.

What about the Activity (Canis familiaris [2]) of the same molecule?
The Activity was “Dose-dependent effect”.

What about the efflux ratio (P-gp [3]) of the same molecule?
The efflux ratio was 2.3.

What about the Activity (Mus musculus [4]) of the same molecule?
The Activity was “Active”.

And the Activity (Canis familiaris [5])?
The Activity was “Dose-dependent effect”.

And the fraction unbound at 1 µM [6]?
The fraction unbound at 1 µM was 0.166.

And the CLint scaled [7]?
The CLint scaled was 17 mL/min/kg.

And the Activity (Rattus norvegicus [8])?
Its Activity is “Active”.

What about the Activity (Canis familiaris [9]) of the same molecule?
The Activity was “Dose-dependent effect”.

What about the Activity (Rattus norvegicus [10]) of the same molecule?
Its Activity is “Active”.

What about the clearance [11] of the same molecule?
The clearance was 15 mL/min/kg.

And the fraction unbound at 1 µM [12]?
Its fraction unbound at 1 µM is 0.028.

What about the fraction unbound at 1 µM [13] of the same molecule?
Its fraction unbound at 1 µM is 0.239.

And the solubility [14]?
The solubility was 183 µM (≈ 73.1 µg/mL).

And the clearance [15]?
The clearance was 37 mL/min/kg.

What about the efflux ratio (P-gp [16]) of the same molecule?
Its efflux ratio is 0.7.

And the Activity (Rattus norvegicus [17])?
Its Activity is “Active”.

And the Vd [18]?
The Vd was 1.3 L/kg.

What about the IC50 [19] of the same molecule?
Its IC50 is 4.9 µM.

What about the bioavailability [20] of the same molecule?
The bioavailability was 80%.

What about the Activity (Canis familiaris [21]) of the same molecule?
Its Activity is “Dose-dependent effect”.

What about the solubility [22] of the same molecule?
Its solubility is 250 µg/mL (≈ 626 µM).

And the fraction unbound at 1 µM [23]?
The fraction unbound at 1 µM was 0.076.

And the Kp [24]?
The Kp was 0.1.

And the Activity [25]?
Its Activity is “Not Active”.

What about the Activity (Mus musculus [26]) of the same molecule?
Its Activity is “inactive”.

What about the bioavailability [27] of the same molecule?
Its bioavailability is 53%.

What about the Ratio IC50 (CHO-K1) of the same molecule?
Its Ratio IC50 is 174.

And the Activity (Mus musculus [28])?
The Activity was “inactive”.

What about the logD [29] of the same molecule?
The logD was 2.9.

What about the Activity (Canis familiaris [30]) of the same molecule?
The Activity was “Active”.

What about the Papp [31] of the same molecule?
Its Papp is 33 ×10⁻⁶ cm/s.

What about the Vd [32] of the same molecule?
The Vd was 0.97 L/kg.

And the Activity (Mus musculus [33])?
Its Activity is “inactive”.

What about the Activity (Mus musculus [34]) of the same molecule?
The Activity was “Active”.

What about the half-life [35] of the same molecule?
Its half-life is 0.8 h.

What about the Activity (Mus musculus [36]) of the same molecule?
The Activity was “inactive”.
